Measured values from ChEMBL document CHEMBL2146441, “2,6-Disubstituted imidazo[2,1-b][1,3,4]thiadiazoles: search for anticancer agents” (2012).

What was measured:
Assay type in all cases: functional
[1] = tested on: MDA-MB-231; assay: Cytotoxicity against human MDA-MB-231 cells assessed as cell growth at 10^-5 M after 48 hrs by SRB assay; conditions: MDA-MB-231, 48 h, read-out: Activity
[2] = tested on: RXF 393; assay: Cytotoxicity against human RXF393 cells assessed as cell growth at 10^-6 M after 48 hrs by SRB assay; conditions: RXF 393, 48 h, read-out: Activity
[3] = tested on: SF-539; assay: Cytotoxicity against human SF539 cells assessed as cell growth at 10^-8 M after 48 hrs by SRB assay; conditions: SF-539, 48 h, read-out: Activity
[4] = tested on: UACC-257; assay: Cytotoxicity against human UACC257 cells assessed as cell growth at 10^-4 M after 48 hrs by SRB assay; conditions: UACC-257, 48 h, read-out: Activity
[5] = tested on: OVCAR-5; assay: Cytotoxicity against human OVCAR5 cells assessed as cell growth at 10^-6 M after 48 hrs by SRB assay; conditions: OVCAR-5, 48 h, read-out: Activity
[6] = tested on: OVCAR-8; assay: Cytotoxicity against human OVCAR8 cells assessed as cell growth at 10^-4 M after 48 hrs by SRB assay; conditions: OVCAR-8, 48 h, read-out: Activity
[7] = tested on: MDA-MB-231; assay: Cytotoxicity against human MDA-MB-231 cells assessed as cell growth at 10^-8 M after 48 hrs by SRB assay; conditions: MDA-MB-231, 48 h, read-out: Activity
[8] = tested on: CAKI-1; assay: Cytotoxicity against human Caki1 cells assessed as cell growth at 10^-5 M after 48 hrs by SRB assay; conditions: CAKI-1, 48 h, read-out: Activity
How it was run: (§1)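 NCI-60 screen: lines kept in RPMI 1640 with 5% FBS, seeded at 5000–40,000 cells/well by doubling time, preincubated 24 h at 37 °C in 5% CO2. Time-zero plates TCA-fixed at drug addition. DMSO stocks diluted in medium, 48 h exposure. Fixation in cold TCA (final 10% adherent, 16% suspension), 0.4% SRB stain, solubilised in 10 mM Tris base, A515. Percent growth computed against control and time-zero.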

[9] = tested on: SF-295; assay: Growth inhibition of human SF295 cells after 48 hrs by SRB assay; conditions: SF-295, 48 h; for CC50: read-out: LC50 (the source's name)
How it was run: (§2)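 Adherent NCI-60 lines grown in RPMI 1640 with 5% FBS, seeded at 5000–40,000 cells/well, and preincubated 24 h at 37 °C, 5% CO2. Compound, stocked in DMSO, given either once at 10^-5 M or at five 10-fold dilutions for 48 h. Cells fixed with cold TCA (final 10%), stained with 0.4% SRB, and read at 515 nm. GI50 taken as 50% reduction in net protein increase versus time-zero and control plates.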

[10] = tested on: T47D; assay: Cytotoxicity against human T47D cells assessed as cell growth at 10^-8 M after 48 hrs by SRB assay; conditions: read-out: Activity
[11] = tested on: HOP-92; assay: Cytotoxicity against human HOP92 cells assessed as cell growth at 10^-6 M after 48 hrs by SRB assay; conditions: HOP-92, 48 h, read-out: Activity
[12] = tested on: UO-31; assay: Cytotoxicity against human UO31 cells assessed as cell growth at 10^-5 M after 48 hrs by SRB assay; conditions: UO-31, 48 h, read-out: Activity
[13] = tested on: SNB-75; assay: Cytotoxicity against human SNB75 cells assessed as cell growth at 10^-4 M after 48 hrs by SRB assay; conditions: SNB-75, 48 h, read-out: Activity
[14] = tested on: PC-3; assay: Growth inhibition of human PC3 cells after 48 hrs by SRB assay; conditions: PC-3, 48 h; for CC50: read-out: LC50 (the source's name); how it was run: as §2
[15] = tested on: NCI-H226; assay: Growth inhibition of human NCI-H226 cells after 48 hrs by SRB assay; conditions: NCI-H226, 48 h; for CC50: read-out: LC50 (the source's name); how it was run: as §2
[16] = Cytotoxicity against human […] cells assessed as cell growth at 10^-5 M after 48 hrs by SRB assay; conditions: RPMI8266, 48 h, read-out: Activity
[17] = tested on: NCI-H522; assay: Cytotoxicity against human NCI-H522 cells assessed as cell growth at 10^-8 M after 48 hrs by SRB assay; conditions: NCI-H522, 48 h, read-out: Activity
[18] = tested on: 786-0; assay: Cytotoxicity against human 786-0 cells assessed as cell growth at 10^-8 M after 48 hrs by SRB assay; conditions: 786-0, 48 h, read-out: Activity; how it was run: as §1
[19] = tested on: TK-10; assay: Cytotoxicity against human TK10 cells assessed as cell growth at 10^-5 M after 48 hrs by SRB assay; conditions: TK-10, 48 h, read-out: Activity
[20] = tested on: NCI-H23; assay: Growth inhibition of human NCI-H23 cells at 10^-8 M after 48 hrs by SRB assay; set-up: scale not given: the % may be the effect or the level left
[21] = tested on: NCI-H23; assay: Growth inhibition of human NCI-H23 cells at 10^-6 M after 48 hrs by SRB assay; set-up: scale not given: the % may be the effect or the level left
[22] = tested on: SK-MEL-5; assay: Growth inhibition of human SK-MEL-5 cells at 10^-7 M after 48 hrs by SRB assay; set-up: scale not given: the % may be the effect or the level left
[23] = tested on: NCI-H23; assay: Growth inhibition of human NCI-H23 cells after 48 hrs by SRB assay; conditions: NCI-H23, 48 h; how it was run: as §2
[24] = tested on: SK-MEL-5; assay: Growth inhibition of human SK-MEL-5 cells at 10^-8 M after 48 hrs by SRB assay; set-up: scale not given: the % may be the effect or the level left
[25] = Cytotoxicity against human NCI-ADR-RES cells assessed as cell growth at 10^-4 M after 48 hrs by SRB assay; conditions: read-out: Activity
[26] = tested on: SK-MEL-5; assay: Growth inhibition of human SK-MEL-5 cells at 10^-5 M after 48 hrs by SRB assay; set-up: scale not given: the % may be the effect or the level left
[27] = tested on: NCI-H23; assay: Growth inhibition of human NCI-H23 cells at 10^-7 M after 48 hrs by SRB assay; set-up: scale not given: the % may be the effect or the level left
[28] = tested on: A549; assay: Cytotoxicity against human A549 cells assessed as cell growth at 10^-4 M after 48 hrs by SRB assay; conditions: A549, 48 h, read-out: Activity
[29] = tested on: SK-MEL-5; assay: Growth inhibition of human SK-MEL-5 cells at 10^-6 M after 48 hrs by SRB assay; set-up: scale not given: the % may be the effect or the level left
[30] = tested on: NCI-H23; assay: Growth inhibition of human NCI-H23 cells at 10^-5 M after 48 hrs by SRB assay; set-up: scale not given: the % may be the effect or the level left
[31] = tested on: SK-MEL-5; assay: Growth inhibition of human SK-MEL-5 cells after 48 hrs by SRB assay; conditions: SK-MEL-5, 48 h, read-out: LC50 (the source's name); how it was run: as §2
[32] = tested on: NCI-H23; assay: Growth inhibition of human NCI-H23 cells at 10^-4 M after 48 hrs by SRB assay; set-up: scale not given: the % may be the effect or the level left
[33] = tested on: SK-MEL-5; assay: Growth inhibition of human SK-MEL-5 cells at 10^-4 M after 48 hrs by SRB assay; set-up: scale not given: the % may be the effect or the level left

SMILES	growth at 10 µM [1]	growth at 1 µM [2]	growth at 0.01 µM [3]	growth at 100 µM [4]	growth at 1 µM [5]	growth at 100 µM [6]	growth at 0.01 µM [7]	growth at 10 µM [8]	GI50 [9]	TGI [9]	CC50 [9]	growth at 0.01 µM [10]	growth at 100 µM [13]	GI50 [14]	TGI [14]	CC50 [14]	GI50 [15]	TGI [15]	CC50 [15]	growth at 10 µM [16]	further results
COc1ccc(-c2nn3cc(-c4ccc(O)cc4O)nc3s2)cc1	-54%	55%	105%	-5%	84%	-8%	99%	8%	2.16 µM	15.1 µM	> 100 µM	104%	-37%	1.95 µM	> 100 µM	> 100 µM	1.43 µM	6.95 µM	> 100 µM	10%	growth at 1 µM [11]: 25%; growth at 10 µM [12]: -46%; growth at 0.01 µM [17]: 89%; growth at 0.01 µM [18]: 97%; growth at 10 µM [19]: 7%
COc1ccc(-c2nn3cc(-c4cccc(N)c4)nc3s2)cc1	5%	63%	101%	7%	90%	-54%	85%	2%	2.88 µM	29.3 µM	> 100 µM	97%	-49%	1.2 µM	20.8 µM	> 100 µM	1.53 µM	16.2 µM	71.6 µM	6%	Activity [20]: 92%; Activity [21]: 84%; Activity [22]: 91%; GI50 [23]: 4.9 µM; TGI [23]: > 100 µM; CC50 ([23]; read-out: LC50 (the source's name)): > 100 µM; Activity [24]: 91%; growth at 100 µM [25]: -11%; Activity [26]: 1%; Activity [27]: 89%; growth at 100 µM [28]: -46%; Activity [29]: 75%; Activity [30]: 35%; CC50 [31]: 3.32 µM; Activity [32]: 2%; Activity [33]: -96%; growth at 0.01 µM [17]: 82%; growth at 0.01 µM [18]: 106%; growth at 10 µM [19]: 41%
